Columns and labels:
Format in all cases: functional
[1] = organism: Mus musculus; experiment: Analgesic activity was determined in mouse writhing test
Summary of the method: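 Mice received test compound sc; 30 min later 0.2 mL of 0.08 N HCl was given ip. Animals were watched for 15 min for absence of abdominal stretching (writhing). Activity was expressed as ED50 in mg/kg.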

[2] = test system: Mus musculus; experiment: Analgesic activity was determined in mouse pinch writhing test by intraperitoneal administration of 0.2 mL of 0.08 N HCl 30 min after the subcutaneous injection of the compound
[3] = test system: Mus musculus; experiment: Analgesic activity was determined in mouse tail flick writhing test by intraperitoneal administration of 0.2 mL of 0.08 N HCl 30 min after the subcutaneous injection of the compound
[4] = test system: Rattus norvegicus; experiment: Hypotensive activity in the rat as change in blood pressure (mmHg) at 24 hr after of 50 mg/kg oral dose of the compound; Bradycardia
Summary of the method: (§1)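 Conscious restrained female Sprague-Dawley rats fitted with chronic indwelling aortic cannulas exteriorized at the nape. Towel restraint kept sympathetic tone high. Blood pressure was recorded directly by transducer and polygraph at 4 and 24 h after oral dosing in carboxymethylcellulose vehicle at 10 mL/kg. A change of ±5 mmHg was taken as not significant.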

[5] = test system: Rattus norvegicus; experiment: Hypotensive activity in the rat as change in blood pressure (mmHg) at 4 hr after a 50 mg/kg oral dose of the compound; summary of the method: as §1
[6] = test system: Rattus norvegicus; experiment: Hypotensive activity in the rat as change in blood pressure (mmHg) at 24 hr after of 50 mg/kg oral dose of the compound; summary of the method: as §1
[7] = test system: Mus musculus; experiment: Analgesic activity was determined in mouse writhing test by intraperitoneal administration of 0.2 mL of 0.08 N HCl 30 min after the subcutaneous injection of the compound(expt.2); conditions: 0.5 h

SMILES	ED50 ([1]; Mus musculus) [mg/kg]	BP [5] [mmHg]	also measured
C/N=C\Nc1c(C)cc(C)cc1C	0.11	–	–
C/N=C\Nc1cccc(Cl)c1Cl	0.8	–	–
Cc1cc(C(O)c2ccc(Cl)cc2)cc(C)c1/N=C/N(C)C (centres undefined)	> 50	–	–
CC(=O)OC(C)c1cc(C)c(/N=C/N(C)C)c(C)c1 (centres undefined)	> 30	–	–
C/N=C\Nc1ccccc1Cl	35	–	–
Cc1cc(C(C)O)cc(C)c1/N=C/N(C)C (centres undefined)	40	–	–
CCOC(=O)C(C)c1cc(C)c(/N=C/N(C)C)c(C)c1 (centres undefined)	> 50	–	ED50 [2]: 22 mg/kg; ED50 [3]: 18 mg/kg; ED50 [1]: 8 mg/kg
Cc1cc(C(O)c2ccc(Cl)c(Cl)c2)cc(C)c1/N=C/N(C)C (centres undefined)	> 50	–	–
C/N=C\Nc1c(Cl)cccc1Cl.Cl	4.4	-21	BP [4]: -13 mmHg
C/N=C\Nc1ccc(Cl)cc1Cl	> 50	–	–
Cc1ccc(/N=C/N(C)C)c(C)c1.Cl	0.1	–	–
CCOC(=O)C(C)(O)c1cc(C)c(/N=C/N(C)C)c(C)c1 (centres undefined)	> 50	–	–
CCOC(=O)C(C)(OC(C)=O)c1cc(C)c(/N=C/N(C)C)c(C)c1 (centres undefined)	> 50	–	–
C/N=C\Nc1cc(Cl)ccc1Cl.Cl	> 50	3	BP [6]: 5 mmHg
Cc1cccnc1/N=C/N(C)C.Cl	> 50	8	BP [6]: 9 mmHg
C/N=C\Nc1ccc(C)cc1C.Cl	0.02	-10	BP [4]: -19 mmHg
CN(C)/C=N/c1cc(Cl)ccc1Cl.Cl	> 50	-5	BP [6]: -4 mmHg
Cc1cccc(C)c1/N=C/N(C)C.Cl	0.1	-15	BP [6]: -21 mmHg
CCOC(=O)c1cc(C)c(/N=C/N(C)C)c(C)c1.Cl	> 50	–	–
CN(C)/C=N/c1c(Cl)cccc1Cl.Cl	3	-24	BP [4]: -4 mmHg
C/N=C\Nc1ccc(Cl)c(Cl)c1.Cl	> 50	0	BP [6]: -3 mmHg
Cc1cc(C)c(/N=C/N(C)C)c(C)c1.Cl	0.4	-10	ED50 [7]: 0.37 mg/kg; BP [6]: 2 mmHg
CN(C)/C=N/c1ccc(Cl)c(Cl)c1.Cl	> 50	0	BP [6]: 2 mmHg
Clc1cccc(Cl)c1NC1=NCCN1 [CLONIDINE]	0.02	-29	–
